High-throughput results deposited in PubChem BioAssay by several laboratories.
Runt-CBFb FRET = blocks binding of human RUNX1 Runt domain to CBFb | Q01196+Q13951 | Cerulean-Runt/Venus-CBFb FRET ratio 530/480, 1 h | inhibition, % at 20 µM | hit rate 0.46% among 220,000 | AID 1496;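 active means inhibition over about 50% at 20 µM in the single-dose screen, limit read from the data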;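 further: 0% = DMSO wells and 100% = excess unlabeled CBFb competitor control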
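Assay system: Cerulean-tagged RUNX1 Runt domain (FRET donor) fusion protein / Amount: 100 nM each of Venus-CBFb and Cerulean-Runt domain / Medium: Tris buffer pH 7.5 with salts and BSA / Also added: Venus-CBFb 100 nM / Schedule: 1 h complex formation plus 1 h compound treatment, room temperature / Signal: FRET fluorescence / Read-out: loss of energy transfer signal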
AI-2 QS mod = Vibrio harveyi AI-2 quorum sensing modulation | Vibrio harveyi JMH597 AI-2 luminescence/OD600 ratio, 9 h; stronger effect = lower value; strain lacks LuxN and CqsS sensors; 0 = neutral-control median | activity change, % at 7.5 µM | hit rate 0.4% among 300,000 | AID 2094; in the data active means activity change below about -75%, passing the limit was not always enough; inconclusive means no clear call, values can overlap the other calls;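 further: luminescence divided by OD600 gain over 9 h not by final OD600 alone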
RanGTP-Impb inh = disruptors of Ran-importin-beta complex formation – biochemical, FRET, CFP-Ran, YFP-importin-beta, homogeneous, primary screen. cell-free CFP-Ran/YFP-importin-beta FRET ratio. inhibition, % (no concentration beside the values). hit rate 1.1% among 300,000. AID 2216;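 active means more than half of the replicate wells show a fall in the fluorescence ratio signal beyond about 16%, limit read from the data, passing the limit was not always enough; inconclusive means exactly half of the replicate wells pass the set limit; inactive means fewer than half of replicates pass the limit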;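 further: 0% = DMSO wells and 100% = Ran loaded with GDP instead of GTP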
Runt-SMMHC FRET = Runt domain-CBFb-SMMHC interaction inhibition | inhibition, % at 20 µM | AID 1434 | Q01196+Q13951 | Cerulean-Runt/Venus-CBFb-SMMHC FRET ratio 530/480, 1 h | hit rate 0.74% among 220,000;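 active means mean inhibition across duplicate retests at 20 µM reaching about 50%, limit read from the data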;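 further: 0% = DMSO wells and 100% = wells with excess untagged CBFb-SMMHC; inhibitors lower the FRET ratio by blocking Runt binding to CBFb-SMMHC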
proKLK7 act = proKLK7 (human) activation, primary screen; purified proKLK7, EDANS-DABCYL substrate fluorescence; 100% is mature enzyme control, 0% vehicle; activation, % at 7 µM; hit rate 0.9% among 370,000; AID 652039;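 active means activation above the mean of all tested compounds plus 3 SD, computed per campaign excluding outliers beyond control limits, cut at about 13% in these data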
Wee1 degr inh = inhibitors of human Wee1 degradation. P30291. HeLa Luc-Wee1K328M stability, luciferase luminescence; 100% = proteasome inhibitor MG132 effect. reporter increase, % at 5 µM. hit rate 1.2% among 220,000. AID 1321;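 active means activation above the mean of all tested compounds plus 3 SD, set per screening run, cut at about 8.8% in these data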;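 further: cells exposed to compound for 20 h before luminescence read; 0% = DMSO alone and 100% = MG132 at 30 µM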
Target sequence (P30291 whole entry K328M): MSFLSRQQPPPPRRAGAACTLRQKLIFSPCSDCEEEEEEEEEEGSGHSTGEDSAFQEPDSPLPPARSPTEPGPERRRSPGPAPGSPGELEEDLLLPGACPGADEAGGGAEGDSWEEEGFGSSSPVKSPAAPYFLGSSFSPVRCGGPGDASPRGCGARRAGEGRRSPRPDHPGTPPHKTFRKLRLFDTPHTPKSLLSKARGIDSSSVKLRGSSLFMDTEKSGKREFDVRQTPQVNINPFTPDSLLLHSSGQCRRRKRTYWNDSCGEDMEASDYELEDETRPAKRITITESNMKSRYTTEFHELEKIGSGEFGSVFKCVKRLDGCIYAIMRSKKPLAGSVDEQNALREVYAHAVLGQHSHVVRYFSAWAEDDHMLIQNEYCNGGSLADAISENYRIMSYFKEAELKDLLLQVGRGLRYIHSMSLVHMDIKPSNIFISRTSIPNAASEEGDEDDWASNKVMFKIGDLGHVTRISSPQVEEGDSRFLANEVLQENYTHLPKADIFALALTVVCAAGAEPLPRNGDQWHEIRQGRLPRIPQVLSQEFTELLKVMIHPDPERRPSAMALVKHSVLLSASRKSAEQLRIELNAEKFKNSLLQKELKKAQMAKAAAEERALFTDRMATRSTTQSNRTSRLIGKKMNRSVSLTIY
Numbers without * were called inactive; ? = inconclusive; / = not tested or not shown. Shown are actives, neighbours in structure and some others; about 2.9% of the full set was active somewhere.

SMILES | Runt-CBFb FRET | AI-2 QS mod | RanGTP-Impb inh | Runt-SMMHC FRET | proKLK7 act | Wee1 degr inh
COCCCNCCOc1ccc(C(C)(C)c2ccccc2)cc1 | -1.4 | -2.5 | -8.0 | 2.5 | 0.3 | 9.7*
O=c1[nH]c2ccccc2nc1-c1c[nH]c2ccccc12 | / | 12.0 | 48.5* | / | -0.1 | /
CC(OC(=O)c1cccc(S(=O)(=O)Nc2cccc(C(F)(F)F)c2)c1)C(=O)Nc1ccc2c(c1)OCCO2 (configuration not stated) | 1.3 | 14.0 | ? | 5.3 | 1.6 | 9.2*
COc1ccc(N2CCN(C(=O)CSc3nnc(C4CC4)n3C3CC3)CC2)cc1 | / | / | / | / | 0.1 | /
CC(=O)N(/N=C1\Sc2ccccc2C1=O)c1cccc(C)c1 | -6.3 | 8.3 | 23.3* | -7.7 | 0.3 | -1.4
CN1CCN(c2ccc(NC(=O)CSc3ccccc3)cc2F)CC1 | 1.6 | 24.9 | 4.9 | -2.7 | 0.8 | 9.8*
CC(C)CN(C(=O)CN1CCC(C)CC1)c1c(N)n(CC(C)C)c(=O)[nH]c1=O | -1.2 | -0.8 | ? | 2.1 | 0.5 | 1.0
CCN(CC)c1ccc2cc(C(=O)NCc3ccc(F)cc3)c(=N)oc2c1 | / | 29.1 | 99.4* | / | -0.3 | /
O=C(N/N=C/c1ccccc1Cl)c1[nH]c2ccc(Br)cc2c1-c1ccccc1 | -1.1 | 4.0 | -2.6 | 1.6 | 0.3 | 11.5*
Nc1nnc(-c2cc3c(ccc4ccccc43)oc2=O)s1 | 19.6 | / | / | 92.5* | / | -1.2
Cc1ccc(/C(N)=N/OC(=O)CCc2ccccc2)cc1 | -3.6 | -77.3* | -5.2 | -1.5 | -1.0 | -0.8
CCOC(=O)/C=C(\C)Sc1cc(O)c2ccccc2c1O | 26.9 | / | / | 60.9* | -0.1 | 3.5
O=C(O)c1cc(-c2ccc(/C=N/Nc3ccc(Cl)cc3)o2)ccc1Cl | 16.4 | -1.3 | 3.2 | 81.5* | -2.8 | -0.5
CCN(CC)CCCn1c2c(c(SCC(=O)Nc3ccc(OC(F)(F)F)cc3)nc1=O)CCC2 | / | 12.7 | ? | / | -0.3 | /
CC(C)CN(C(=O)CN1CCc2ccccc21)c1c(N)n(CC(C)C)c(=O)[nH]c1=O | 35.0 | 16.4 | 8.2 | 72.5* | 5.9 | -1.1
CCOc1ccc(-n2c(SCC(=O)Nc3ccc(S(=O)(=O)Nc4nccs4)cc3)nnc2-c2ccc(C(C)(C)C)cc2)cc1 | / | / | / | / | -0.3 | /
COC[C@H]1CCCN1c1ccc2c(c1)OCCCN(C1CC1)S2(=O)=O | / | / | / | / | -0.3 | /
COc1ccc(NC(=O)Cn2cnc3ccccc3c2=O)cc1OC | -0.9 | -76.3* | ? | 2.7 | -0.4 | -0.6
S=c1[nH]nc(-c2ccc(Cl)cc2)n1-c1ccc2c(c1)OCCO2 | 2.4 | 20.4 | -4.4 | 28.4 | 0.0 | -0.2
CCOC(=O)N1CCN(C(=O)C[C@H]2C[C@@]3(C(=O)OC)C(=C[C@H](C(C)(C)C)O[C@@H]3C)N(Cc3ccco3)C2=O)CC1 | / | / | / | / | -0.3 | /
CC1CC1c1ccc(/C=C(\C#N)C(=O)Nc2cccc(Cl)c2Cl)o1 (configuration not stated) | -20.1 | 11.2 | 40.4* | -111.8 | -0.2 | 3.2
O=C(Nc1nc(-c2ccccn2)cs1)c1ccc(Cl)s1 | 3.7 | -196.5* | -0.7 | -6.4 | 0.9 | 10.0*
CN1CCN(C2=CC3=CC(=C(C#N)C#N)CCC3CC2)CC1 (configuration not stated) | -27.3 | / | / | 88.4* | / | 0.9
C=CCNC(=O)COC(=O)COc1ccc(Cl)cc1 | -0.1 | 13.4 | 0.8 | 40.3 | -0.4 | -2.1
COC(=O)c1ccc2c(=O)n(CCCCCC(=O)NCc3ccccc3)c(=O)[nH]c2c1 | -1.5 | 9.1 | -0.2 | -1.9 | -0.3 | 2.6
SMILES | Runt-CBFb FRET | AI-2 QS mod | RanGTP-Impb inh | Runt-SMMHC FRET | proKLK7 act | Wee1 degr inh
COc1cc(Br)cc(CNc2ccc(F)c([N+](=O)[O-])c2)c1O | 7.5 | -1.7 | 1.8 | 1.9 | -0.2 | 1.0
COC(=O)[C@H](CC(C)C)N1Cc2nnn(Cc3ccc(C)cc3)c2-c2cc(F)ccc2S1(=O)=O | / | / | / | / | 0.6 | /
O=C(NCCc1csc(-c2cccnc2)n1)c1ccccc1Br | 0.1 | 20.4 | 1.0 | -4.4 | 0.2 | -2.4
CCC(=O)N(CC(=O)Nc1sc(C)c(C)c1C(N)=O)C1CCCCC1 | 1.2 | 13.0 | 3.5 | 1.5 | 0.0 | 0.1
O=S(=O)(O)c1cc(O)c2c(O)c(N=Nc3cc(Cl)ccc3O)c(S(=O)(=O)O)cc2c1 | / | 23.0 | 56.8* | / | / | /
CC(=O)NCCn1c(SCC(=O)NC2CCCCC2)nc2ccccc2c1=O | 0.6 | 0.8 | 18.1* | 0.2 | -0.5 | 1.2
